Source: PubChem BioAssay (several laboratories)
Hits are enriched below; roughly 2.1% of the tested compounds scored in any of these assays.
RTF Ca sens inh – cardiac RTF calcium desensitization; IANBD-labeled cardiac RTF, Ca2+ fluorescence; inhibition, % at 7.15 µM; actives 0.12% (n = 340,000);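 active = inhibition above the mean inhibition of all tested compounds plus 3 SD, cut at about 17% in these data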;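 also: assay run at fixed EC70 calcium of 1.6 mM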
Efflux pump mplx – blocks antifungal efflux pumps in multiplex yeast assay | inhibition, % at 10 µM | actives 0.44% (n = 330,000) | S. cerevisiae Candida pump triplex, Nile Red efflux;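 active = plate passing quality check with inhibition over a set limit, or well fluorescence over plate mean plus 4 SD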;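 also: Nile Red retained in pooled yeast measured as flow cytometry median fluorescence; higher means more Nile Red kept so more efflux inhibition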
ARNT TACC3 PPI – disrupts binding between human ARNT and TACC3. inhibition, % at 9.99 µM. actives 0.66% (n = 390,000). Q9Y6A5. AlphaScreen His-ARNT PAS-B/GST-TACC3 binding, luminescence; TACC3 fragment carries E629A point mutation. AID 623870;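 active = mean inhibition of replicates at least 50% and at least half of replicates each reaching 50%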
UCH37 inh – blocks the human deubiquitinase UCH37. Q9Y5K5. purified proteasome/UCH37, Ub-AMC cleavage fluorescence. inhibition, % (test concentration not listed). actives 0.33% (n = 330,000);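 active = mean inhibition over replicate wells above about 20%, limit read from the data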
Target sequence (Q9Y5K5 whole entry, looked up): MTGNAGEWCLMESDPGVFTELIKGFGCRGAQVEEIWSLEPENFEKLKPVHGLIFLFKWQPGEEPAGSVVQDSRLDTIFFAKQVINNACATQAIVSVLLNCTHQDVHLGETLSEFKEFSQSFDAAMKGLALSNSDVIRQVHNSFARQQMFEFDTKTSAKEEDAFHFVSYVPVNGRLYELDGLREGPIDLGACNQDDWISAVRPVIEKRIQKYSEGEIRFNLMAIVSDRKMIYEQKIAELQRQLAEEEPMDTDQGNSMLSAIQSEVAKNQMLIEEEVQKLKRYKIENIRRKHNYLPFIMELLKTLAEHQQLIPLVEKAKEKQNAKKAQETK
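Material: Human UCH37 enzyme supplied as purified proteasome complex | Schedule: 30 min preincubation with enzyme, 25 min cleavage at room temperature | Detection: AMC fluorescence 355/460 nm | Measure: % inhibition of Ub-AMC cleavage fluorescence | Controls: Wells without proteasome as full block, compound-free enzyme plus substrate as uninhibited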
SUMO Mot1 rescue – SUMOylation pathway inhibition by Mot1-301 growth rescue; actives 1% (n = 320,000); S. cerevisiae Mot1-301 growth rescue, ATP luminescence, 38.5C; percent above DMSO median, 100 means doubled; growth rescue, % at 18.8 µM;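 active = every valid replicate shows activation above 250% relative to neutral control wells; inactive = the rest, any valid replicate at or below 250%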
RTF Ca sens act – cardiac RTF calcium sensitization; P19429+P45379; IANBD-labeled TnC RTF fluorescence at EC20 calcium; 0% EC20 calcium, 100% full calcium; activation, % at 7.2 µM; actives 0.24% (n = 340,000);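 active = activation above the mean over all tested compounds plus 3 SD, cut at about 30% in these data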;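 also: rise in fluorescence read as greater calcium sensitivity of cardiac thin filaments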
Mot1 SUMO dose – inhibits SUMO pathway, affecting Mot1-301 yeast growth; S. cerevisiae Mot1-301 galactose growth, ATP luminescence, 24 h; -100 = growth of slx-deleted rescue strain; 2,300 tested, under 10 active; shares compounds with SUMO Mot1 rescue; AID 493004; growth activity, percent, % at 42 µM;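 active = Signal drops as the depositor expects, and the fitted half-maximal dose is no more than ten times the top valid tested dose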;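 also: more negative values mean stronger growth rescue toward the control strain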
Of the large screens only hits and unclear results are named; the others gave an inactive call (follow-up assays come after a bar, where shown).

CN(C)C(=O)CNC(=O)C1CCCCC1	SUMO Mot1 rescue active | Mot1 SUMO dose inactive
CC(=NCc1ccco1)c1c(C)[nH]n(-c2nc3ccccc3s2)c1=O	SUMO Mot1 rescue 353
COc1ccc(Cc2nnc(NCCO)[nH]c2=O)cc1	SUMO Mot1 rescue 446 | Mot1 SUMO dose inactive
COc1ccccc1C(=O)NNC(=O)c1ccccc1F	none
CCOc1cc(/C=C2\C(=O)N(c3ccc(C(N)=O)cc3)N=C2C)ccc1OC(=O)c1cccs1	ARNT TACC3 PPI 14
COC(=O)[C@@H](NC(=O)Nc1ccc(S(N)(=O)=O)cc1)C(C)C	SUMO Mot1 rescue 373 | Mot1 SUMO dose inactive
Cc1ccc(S(=O)(=O)Nc2ccc(Br)cc2C(NCC(=O)O)c2ccccc2)cc1 (stereo not drawn)	none
CC(C)N=C(NS(=O)(=O)NC(=O)c1ccccc1)c1ccccc1	SUMO Mot1 rescue 456 (no result: UCH37 inh) | Mot1 SUMO dose inactive
Oc1cccc2ccc(/C=C/c3ccccc3Br)nc12	SUMO Mot1 rescue 528 | Mot1 SUMO dose inactive
CSc1ncccc1C(=O)OCC(=O)NCc1ccc2c(c1)OCO2	SUMO Mot1 rescue 294
Cc1c(O)ccc(C(=O)CN2C(=O)c3ccccc3C2=O)c1O	SUMO Mot1 rescue 876 | Mot1 SUMO dose inactive
CCOc1ccc2ccccc2c1C=NNC(=O)CNC(=O)c1ccccc1F	none (no result: RTF Ca sens inh, Efflux pump mplx, ARNT TACC3 PPI, SUMO Mot1 rescue, RTF Ca sens act)
O=S(=O)(/C=C/c1ccccc1)NC1CCCCCC1	none (no result: RTF Ca sens inh, ARNT TACC3 PPI, RTF Ca sens act)
O=C(CSc1nccc(=O)[nH]1)c1cc2ccccc2o1	SUMO Mot1 rescue 586 (no result: UCH37 inh) | Mot1 SUMO dose inactive
O=c1c2ccccc2ncn1Cc1ccc2c(c1)OCO2	SUMO Mot1 rescue 428 | Mot1 SUMO dose inactive
CSc1sc(C)cc1C=NO	none (no result: RTF Ca sens inh, Efflux pump mplx, ARNT TACC3 PPI, SUMO Mot1 rescue, RTF Ca sens act)
C=CCn1cnc2c(c1=O)c1nc3ccccc3nc1n2N=Cc1ccccn1	none (no result: RTF Ca sens inh, Efflux pump mplx, ARNT TACC3 PPI, SUMO Mot1 rescue, RTF Ca sens act)
COCC(=O)NN=C(C)CC(=O)Nc1ccccc1C(N)=O	none (no result: RTF Ca sens inh, Efflux pump mplx, ARNT TACC3 PPI, SUMO Mot1 rescue, RTF Ca sens act)
COC(=O)c1cc(N=Nc2c(C)[nH]c3ccccc23)cc(C(=O)OC)c1	SUMO Mot1 rescue 945 | Mot1 SUMO dose inactive
COC(=O)C(=NNc1ccccc1OC)N1CCCc2ccccc21	none (no result: RTF Ca sens inh, Efflux pump mplx, ARNT TACC3 PPI, SUMO Mot1 rescue, RTF Ca sens act)
CCCNC(=O)C1(CC2CC(c3ccccc3)=NO2)CCN(C(=O)C2(C)CC2)CC1 (stereo not drawn)	SUMO Mot1 rescue 355
CCOc1ccccc1N(CC(=O)Nc1ccccc1C(=O)N1CCCC1)S(C)(=O)=O	SUMO Mot1 rescue 586.3 (no result: ARNT TACC3 PPI) | Mot1 SUMO dose inactive
COc1cc(C=Nn2cnnc2)ccc1OCc1ccc(C)cc1	none (no result: RTF Ca sens inh, Efflux pump mplx, ARNT TACC3 PPI, SUMO Mot1 rescue, RTF Ca sens act)
Cc1c(C2(O)CCCCC2)[nH]c2ccc(C#N)cc12	SUMO Mot1 rescue 370 (no result: UCH37 inh) | Mot1 SUMO dose inactive
Nn1c(SCc2ccc([N+](=O)[O-])cc2)nc2ccccc2c1=O	none
O=C(CC1SC(=NCc2ccccc2)NC1=O)Nc1ccccc1 (stereo not drawn)	SUMO Mot1 rescue active
CCCn1c(N)cc(=O)n(CCC)c1=O	SUMO Mot1 rescue 792 | Mot1 SUMO dose inactive
O=C(NN=Cc1ccc(Cl)cc1)c1sccc1OCc1ccc(F)cc1	none (no result: RTF Ca sens inh, Efflux pump mplx, ARNT TACC3 PPI, SUMO Mot1 rescue, RTF Ca sens act)
O=C(NCC1CCCN1S(=O)(=O)c1cccs1)C(=O)Nc1ccccc1 (stereo not drawn)	none
O=C(O)CC1SC(=NN=C2CCCCC2)N(c2ccccc2)C1=O (stereo not drawn)	none (no result: RTF Ca sens inh, Efflux pump mplx, ARNT TACC3 PPI, SUMO Mot1 rescue, RTF Ca sens act)
Nc1nonc1-n1nnc(C(=O)NN=Cc2ccc(OCc3ccccc3F)cc2)c1CNc1ccccc1	none (no result: RTF Ca sens inh, Efflux pump mplx, ARNT TACC3 PPI, SUMO Mot1 rescue, RTF Ca sens act)
COc1ccccc1/C=C\C=Nn1c(-c2ccc(Cl)cc2Cl)n[nH]c1=S	none (no result: RTF Ca sens inh, Efflux pump mplx, ARNT TACC3 PPI, SUMO Mot1 rescue, RTF Ca sens act)
CCCCC(=O)NC(=S)Nc1cccc(C(=O)O)c1	SUMO Mot1 rescue active | Mot1 SUMO dose inactive
O=C(CSc1nc(-c2ccccc2)cc(=O)[nH]1)Nc1ccc(F)c(F)c1	none
